# PfM18AAP inh = PfM18AAP enzyme inhibition. recombinant PfM18AAP, H-Glu-NHMec fluorogenic cleavage. inhibition, % at 7.35 µM. hit rate 1.2% among 290,000;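 active = inhibition above the campaign mean inhibition over all tested compounds plus 3 SD, cut at about 28% in these data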;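 note: 0% = plate median of test compound wells and 100% = 2 mM ZnCl2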
# PfGluPho inh = PfG6PD (Plasmodium falciparum) enzyme inhibition; hit rate 0.78% among 350,000; AID 504690; inhibition, % at 20 µM; PfGluPho enzyme, NADPH resazurin-diaphorase fluorescence;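 active = inhibition reaching at least a set limit at 20 µM in the primary screen, cut at about 59% in these data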;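 note: 0% = DMSO wells with substrate and 100% = DMSO wells lacking glucose-6-phosphate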
# HKDC1 inh = inhibitors of human hexokinase HKDC1; Q2TB90; recombinant HKDC1, G6PDH/diaphorase resazurin coupled fluorescence; inhibition, % at 20 µM; hit rate 0.16% among 340,000;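 active = inhibition above about 35% when tested at 20 µM, limit read from the data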;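 note: plate controls were DMSO wells with enzyme for no effect and DMSO wells lacking enzyme for full effect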
#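 Test system: Recombinant HKDC1 (HK5) hexokinase enzyme, produced in-house | Input: HKDC1 at 5 µg/mL | Buffer or medium: Tris pH 8.0 buffer with MgCl2, Tween-20, BSA, BME | Schedule: 90 min reaction incubation at room temperature, dark | Technique: Resazurin-to-resorufin fluorescence via G6PDH and diaphorase coupling, 525/613 nm | Controls: DMSO wells with and without enzyme mix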
# Neddyl block = cullin neddylation inhibition; inhibition, % at 25 µM; AID 651699; TR-FRET cullin neddylation, biochemical; hit rate 0.58% among 360,000; in the data active = inhibition above about 36%
# Target sequence (P61081 whole entry, looked up): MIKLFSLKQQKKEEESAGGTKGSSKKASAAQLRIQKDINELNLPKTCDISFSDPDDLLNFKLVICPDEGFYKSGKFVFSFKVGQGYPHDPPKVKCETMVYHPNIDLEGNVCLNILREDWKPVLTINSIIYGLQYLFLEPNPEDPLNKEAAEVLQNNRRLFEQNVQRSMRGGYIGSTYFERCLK
# Target sequence (Q13564 whole entry, looked up): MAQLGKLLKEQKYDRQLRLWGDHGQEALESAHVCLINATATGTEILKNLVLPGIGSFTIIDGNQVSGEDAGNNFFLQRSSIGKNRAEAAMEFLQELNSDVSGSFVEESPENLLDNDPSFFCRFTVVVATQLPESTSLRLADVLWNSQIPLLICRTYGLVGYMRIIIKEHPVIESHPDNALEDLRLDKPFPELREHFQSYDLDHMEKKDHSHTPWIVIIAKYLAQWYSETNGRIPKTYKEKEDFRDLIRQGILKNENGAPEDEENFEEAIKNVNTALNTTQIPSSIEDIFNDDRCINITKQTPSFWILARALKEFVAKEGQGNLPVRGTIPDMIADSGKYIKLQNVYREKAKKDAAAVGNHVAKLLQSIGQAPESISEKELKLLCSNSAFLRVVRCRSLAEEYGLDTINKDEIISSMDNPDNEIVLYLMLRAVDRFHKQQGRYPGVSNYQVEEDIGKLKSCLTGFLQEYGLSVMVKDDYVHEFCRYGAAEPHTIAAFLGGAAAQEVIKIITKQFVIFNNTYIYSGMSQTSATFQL
# Neddyl conf = cullin neddylation inhibition, confirmation; calls only at 25 µM; AID 652217; TR-FRET cullin neddylation biochemical assay; shares compounds with Neddyl block; hit rate 13% among 1,800; in the data active = inhibition above about 40%;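 note: neddylation substrate is the cullin 1 ring ligase complex with SKP2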
# The depositor's hits bear a star; i = inactive; . = not tested or not shown; + = active, no number. Rows were chosen to be rich in hits. Some 2.2% of all compounds tested hit in one or more screens of this group.
SMILES,PfM18AAP inh,PfGluPho inh,HKDC1 inh,Neddyl block,Neddyl conf
COc1ccc(OC)c(N(CC(=O)N2CCCC2)S(C)(=O)=O)c1,-2,-5,-5,-2,.
Cc1cccn2c(=O)c(C(=O)NC3CC(C)CC(C)(C)C3)c(O)nc12 (stereo not given),.,-65,4,32,.
O=C(NCc1cc([N+](=O)[O-])ccc1O)c1cc(-c2ccncc2)nc2ccccc12,5,-3,-1,-35,.
O=C(O)c1ccc2c(=O)n3c(nc2c1)/C(=C/c1ccc(C(F)(F)F)cc1)CC3,-3,-4,6,49*,+
O=C(O)c1ccc(/C=N/NC(=O)c2ccc(CN3c4cccc5cccc(c45)S3(=O)=O)cc2)cc1,-2,19,12,51*,+
CCCCCCCC(=O)N/N=C(\C)c1ccc(O)cc1O,13,-29,-23,42*,i
CCN(CC)S(=O)(=O)c1ccc(C(C)NC(=O)C2CCCN2C(=O)c2cccs2)cc1 (stereo not given),.,-7,-3,-19,.
N#Cc1cc(N2CCOCC2)nc2ccccc12,1,5,-2,36*,i
c1coc(CNc2nc(N3CCCCC3)nc3ccccc23)c1,-5,-7,-10,38*,i
COc1ccc(-c2cc(C(F)(F)F)n3nc(C(=O)N4CCCCC4)cc3n2)cc1OC,-1,-3,-3,38*,i
CCCNC(=O)N(C)C[C@H]1Oc2ncc(Br)cc2C(=O)N([C@H](C)CO)C[C@H]1C,.,-7,.,6,.
O=C(CC1(O)C(=O)N(C/C=C/c2ccccc2)c2ccccc21)c1ccccn1 (stereo not given),32*,3,-2,-10,.
COc1cc(CNc2ccc(N3CCOCC3)cc2)cc(Br)c1OC,7,23,-2,4,.
Clc1ccc(-c2nc3cc(CN4CCCCC4)ccc3o2)cc1,0,8,-3,-20,.
O=c1[nH]c(O)c(/C=C2\C=Nc3ccc(Br)cc32)[nH]1,5,17,-4,-13,.
COc1cc(/C=C/C(=O)NCc2cccnc2)cc(OC)c1OC,-7,-4,-5,47*,i
Cc1ccc2c(c1)c1c3n2CCN(C(=O)C2CC2)C3CCC1 (stereo not given),0,15,7,45*,i
Cc1nn(-c2ccccc2)c(N2CCCC2)c1/C=N/NC(=O)c1ccccc1O,11,-8,-8,45*,i
CC=C1OC(n2cnc3c(N)ncnc32)C(O)C1O (stereo not given),.,.,.,42*,i
CCOc1ccc(CCNC(=O)COC(=O)c2cccc(N(C)C)c2)cc1OCC,.,-7,-4,40*,i
CC1(C)C2CCC1(CS(=O)(=O)NC(CC(=O)O)c1cccc(Br)c1)C(=O)C2 (stereo not given),2,3,-5,-1,.
CCn1nc(NC(=O)c2cccnc2)c2cc3ccccc3nc21,-2,2,-1,41*,i
c1nc2sc3c(c2c2nnnn12)CCC3,-6,7,-1,41*,i
CN(C)CCCNc1ncnc2oc(-c3ccccc3)c(-c3ccccc3)c12,5,-1,1,42*,i
O=C(CN1C(=O)S/C(=C\c2cccc(Cl)c2)C1=O)NC1C=CS(=O)(=O)C1 (stereo not given),4,3,2,-1,.
SMILES,PfM18AAP inh,PfGluPho inh,HKDC1 inh,Neddyl block,Neddyl conf
CCN1C(=O)c2cccc3c(S(=O)(=O)Nc4ncccc4C)ccc1c23,1,41,16,51*,.
CCOc1ccc(NC(=S)N2CCN(c3ccc(N4CCOCC4)nn3)CC2)cc1,1,13,1,42*,i
CCn1cc(Cl)c(C(=O)Nc2cccc(CN3CCOCC3)c2)n1,-4,2,2,-1,.
O=C(Nc1ccno1)Nc1ccc(Cl)cc1Cl,5,20,-6,-9,.
COC(=O)[C@@H](Cc1c[nH]c2ccccc12)NC(=O)CCC(=O)c1ccc(Br)cc1,-1,5,7,3,.
CCN1C(=O)c2cccc3c(S(=O)(=O)NCc4cccnc4)ccc1c23,3,-3,0,.,.
CC(C)(C)c1ccc(NC(=O)COC(=O)C2CCCC2)cc1,.,20,0,-24,.
C=C(Cl)COc1ccc2c(CC)cc(=O)oc2c1,-22,3,-6,42*,i
C=CCNC(=O)C(=O)Nc1cc2c3c(c1)CCC(=O)N3CCC2,3,3,-3,-6,.
Cc1ccc(C(=O)Nc2nc(-c3ccccn3)cs2)o1,6,4,0,4,.
c1ccc(-c2cc(N3CCOCC3)nc3ccccc23)cc1,8,-10,8,46*,i
COc1ccccc1CNC(=O)OCc1nccnc1C(=O)Nc1ccc(Br)cn1,-12,-7,-2,-5,.
COc1ccc(N2CCN(C(=O)COC(=O)c3ccc(C)o3)CC2)cc1,.,13,-7,8,.
O=C(O)c1ccccc1C(=O)Nc1nccs1,-5,-1,2,-5,.
CN(Cc1ccccc1)C(=O)COC(=O)c1cc(=O)[nH]c2ccccc12,.,7,-7,19,.
COc1cc(NC(=O)N2c3ccccc3Sc3ccccc32)c(C(=O)O)cc1OC,9,29,4,42*,.
Cc1ccc2nsnc2c1NS(=O)(=O)c1c(C)ccc2nsnc12,6,-8,-2,-39,.
CC1(C)Oc2ccc3ccc(=O)oc3c2CC1O (stereo not given),-3,-15,-2,55*,.
CCOc1cc(/C=N/NC(=O)c2ccc(NC(=O)C3CC3)cc2)ccc1O,9,14,2,5,.
CCCCn1nc(C(=O)N(C)CC(=O)Nc2ccc(F)c(F)c2F)ccc1=O,.,7,-8,4,.
Cc1ccccc1S(=O)(=O)Cc1ccc(C(=O)NCCCN2CCC(C)CC2)o1,-4,6,2,-3,.
CCc1cc(-c2ccc3c(c2)COc2c4ccccc4nn2-3)on1,.,6,-4,43*,i
Cc1cc2n(n1)C(c1ccc3c(c1)OCO3)Nc1ccccc1-2 (stereo not given),-7,10,0,41*,i
CCNC(=S)N/N=C(\C)c1ccc(N2CCOCC2)cc1,29*,8,-15,16,.
COc1cccc(C(=O)N2CCN(c3ccc(N4CCOCC4)nn3)CC2)c1,.,-13,-3,61*,.
CN1CCOc2c1cnn(CCO)c2=O,.,.,.,40*,i
O=C(O)CCc1ccc(-c2cccs2)n1CC1CCCO1 (stereo not given),-3,0,-1,49*,i
Cc1ccc(NC(=S)N2CCC(c3ccc(C)cc3)C2)cc1 (stereo not given),39*,43,-2,2,.
